{"data": "Assay results gathered from unrelated publications", "VIPR1": "Vasoactive intestinal polypeptide receptor 1 (VIPR1, Homo sapiens, UniProt P32241)", "MAOA": "Amine oxidase [flavin-containing] A (MAOA, Homo sapiens, UniProt P21397)", "PRMT3": "Protein arginine N-methyltransferase 3 (PRMT3, Homo sapiens, UniProt O60678)", "note": "Compare with care: the assays were run in different laboratories."}
{"SMILES": "Oc1cccc(Nc2nc(-c3ccc(F)cc3F)cs2)c1", "target": "VIPR1", "test": "cell-free assay", "setting": "10 µM", "inhibition [%]": -0.5}
{"SMILES": "CC[C@H](C)[C@H](NC(=O)[C@H](CCC(N)=O)NC(=O)[C@H](CC(C)C)NC(=O)[C@H](CCSC)NC(=O)[C@H](CCCCN)NC(=O)[C@H](CO)NC(=O)[C@H](CO)NC(=O)[C@H](CCSC)NC(=O)[C@H](CC(C)C)NC(=O)[C@H](CC(N)=O)NC(=O)[C@@H](NC(=O)[C@@H](NC(=O)[C@H](CO)NC(=O)[C@H](CC(C)C)NC(=O)[C@H](CS)NC(=O)[C@H](CCCNC(=N)N)NC(=O)[C@H](CC(=O)O)NC(=O)[C@H](Cc1c[nH]c2ccccc12)NC(=O)[C@H](Cc1ccccc1)NC(=O)[C@H](C)NC(=O)[C@H](CCC(=O)O)NC(=O)[C@@H](N)CCCCN)C(C)C)[C@@H](C)CC)C(=O)N[C@@H](CC(N)=O)C(=O)N[C@@H](C)C(=O)O", "target": "Cyclin-dependent kinase 5, with p25 (CDK5, Homo sapiens, UniProt Q00535)", "test": "enzyme activity, inhibitor, radiometric", "setting": "1 µM", "inhibition [%]": 0}
{"SMILES": "Cc1cc([N+](=O)[O-])ccc1NC(=O)c1ccc(Cl)cc1", "target": "MAOA", "test": "enzyme activity, inhibitor", "setting": "1 µM, 20 min", "inhibition [%]": 13}
{"SMILES": "N#Cc1cc(Cn2c(N3CCCC3)nc3ccccc32)ccc1F", "target": "Alpha-1A adrenergic receptor (ADRA1A, Homo sapiens, UniProt P35348)", "test": "ligand displacement", "setting": "10 µM", "inhibition [%]": -11.7}
{"SMILES": "C#CCNC(=N)NCCCSC[C@H]1O[C@@H](n2cnc3c(NCCCc4ccccc4)ncnc32)[C@H](O)[C@@H]1O", "target": "PRMT3", "test": "enzyme activity, inhibitor, fluorescence", "setting": "10 µM", "inhibition [%]": 6.56}
{"SMILES": "Nc1ncnc2c1ncn2[C@@H]1O[C@H](CSCCNC(=O)NCc2ccccc2)[C@@H](O)[C@H]1O", "target": "PRMT3", "test": "enzyme activity, inhibitor, radiometric", "setting": "10 µM", "inhibition [%]": "> 95"}
{"SMILES": "O=C(Nc1ccccc1)c1ccc(Cl)cc1", "target": "MAOA", "test": "enzyme activity, inhibitor", "setting": "1 µM, 20 min", "inhibition [%]": 18}
{"SMILES": "COc1cc(NC(C)=O)c(Cl)cc1C(=O)Nc1nccs1", "target": "VIPR1", "test": "cell-free assay", "setting": "10 µM", "inhibition [%]": -13.5}
{"SMILES": "O=C(Nc1ccc([N+](=O)[O-])cc1Cl)c1ccc2c(c1)OCO2", "target": "MAOA", "test": "enzyme activity, inhibitor", "setting": "1 µM, 20 min", "inhibition [%]": 9}
{"SMILES": "COc1ccc2c(c1)[C@H](NCCC(C)C)C[C@H]2c1ccc(Cl)c(Cl)c1 (relative stereo)", "target": "Glutathione reductase, mitochondrial (GSR, Homo sapiens, UniProt P00390)", "test": "enzyme activity, inhibitor", "setting": "25 µM", "inhibition [%]": "< 12"}
{"SMILES": "COC(=O)CN=c1scc(-c2ccccc2)n1-c1ccccc1", "target": "L-lactate dehydrogenase A chain (LDHA, Homo sapiens, UniProt P00338)", "test": "enzyme activity, inhibitor, fluorescence", "setting": "100 µM, pH 7.2", "inhibition [%]": 33}
{"SMILES": "N=C(NCCCSC[C@H]1O[C@@H](n2cnc3c(NCCCc4ccccc4)ncnc32)[C@H](O)[C@@H]1O)NC1CCCCC1", "target": "PRMT3", "test": "enzyme activity, inhibitor, fluorescence", "setting": "10 µM", "inhibition [%]": -5.11}
{"SMILES": "COc1cc([N+](=O)[O-])ccc1NC(=O)c1cc(Cl)ccc1O", "target": "MAOA", "test": "enzyme activity, inhibitor", "setting": "1 µM, 20 min", "inhibition [%]": 9}
{"SMILES": "CCN(CC)CCNC(=O)c1c(C)[nH]c(/C=C2\\C(=O)Nc3ccc(F)cc32)c1C", "target": "Cyclin-dependent kinase-like 2 (CDKL2, Homo sapiens, UniProt Q92772)", "test": "binding, competition with immobilised ligand", "setting": "10 µM", "inhibition [%]": 92}
{"SMILES": "O=C(Nc1ccc([N+](=O)[O-])cc1Cl)c1cc2ccccc2cc1O", "target": "MAOA", "test": "enzyme activity, inhibitor", "setting": "1 µM, 20 min", "inhibition [%]": -2}
{"SMILES": "N#Cc1ccc2c(ccn2CCC2CCN(C(=O)OC(C(F)(F)F)C(F)(F)F)CC2)c1", "target": "Fatty-acid amide hydrolase 1 (Faah, Rattus norvegicus, UniProt P97612)", "test": "enzyme activity, inhibitor", "setting": "10 µM", "inhibition [%]": 45}
{"SMILES": "O=C(Nc1ccc([N+](=O)[O-])cc1C(F)(F)F)c1cc(Cl)ccc1O", "target": "MAOA", "test": "enzyme activity, inhibitor", "setting": "1 µM, 20 min", "inhibition [%]": 13}
{"SMILES": "N=C(NCCCSC[C@H]1O[C@@H](n2cnc3c(NCCCc4ccccc4)ncnc32)[C@H](O)[C@@H]1O)NCCc1ccccc1", "target": "PRMT3", "test": "enzyme activity, inhibitor, fluorescence", "setting": "10 µM", "inhibition [%]": 1.64}
